# ChEMBL document CHEMBL1157362, “Pharmacokinetics of the anti-human immunodeficiency virus agent 1-(beta-D-dioxolane)thymine in rhesus monkeys” (Antimicrob Agents Chemother, 2007)
# How the values were obtained:
# [1] = Systemic clearance in rhesus monkey at 33.3 mg/kg, iv; type: ADME, organism-based, Macaca mulatta; set-up: dose 33.3 mg/kg, route intravenous; conditions: in vivo
# In short: (§1)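 Rhesus monkeys (three) got a single 33.3 mg/kg dose orally by gastric intubation in water, then i.v. in saline after a washout of at least 4 weeks. Animals were under ketamine/Telazol anesthesia. Femoral-vein blood was drawn at 0–24 h. Serum was acetonitrile-extracted with AZT internal standard and assayed by HPLC-UV at 266 nm. Parameters came from a simultaneous two-compartment fit weighted 1/(predicted)2. F was from AUCoral = F x AUCi.v.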
# [2] = Central volume of distribution in rhesus monkey at 33.3 mg/kg, iv; type: ADME, organism-based, Macaca mulatta; set-up: dose 33.3 mg/kg, route intravenous; conditions: in vivo, read-out: Vc; in short: as §1
# [3] = Terminal phase half life in rhesus monkey at 33.3 mg/kg, iv; type: ADME, organism-based, Macaca mulatta; set-up: dose 33.3 mg/kg, route intravenous; conditions: in vivo; in short: as §1
# [4] = Volume of distribution at steady state in rhesus monkey at 33.3 mg/kg, iv; type: ADME, organism-based, Macaca mulatta; set-up: dose 33.3 mg/kg, route intravenous; conditions: in vivo, read-out: Vdss; in short: as §1
# [5] = AUC in rhesus monkey at 33.3 mg/kg, iv; type: ADME, organism-based, Macaca mulatta; set-up: dose 33.3 mg/kg, route intravenous; conditions: plasma; in short: as §1
# [6] = Mean residence time in rhesus monkey at 33.3 mg/kg, iv; type: ADME, organism-based, Macaca mulatta; set-up: dose 33.3 mg/kg, route intravenous; conditions: in vivo; in short: as §1
# [7] = Renal clearance in rhesus monkey at 33.3 mg/kg, iv; type: ADME, organism-based, Macaca mulatta, Kidney; set-up: dose 33.3 mg/kg, route intravenous; conditions: in vivo, read-out: CL_renal (converted)
# In short: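 Renal clearance was derived by fitting 0–8 h urinary excretion (HPLC-UV) to dXu/dt = Clrenal x Cp. Cp was the serum concentration predicted by the two-compartment serum fit, and the urine fit was unweighted. Dose was 33.3 mg/kg.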
# [8] = AUC in rhesus monkey at 33.3 mg/kg, po; type: ADME, organism-based, Macaca mulatta; set-up: dose 33.3 mg/kg, route oral; conditions: plasma; in short: as §1
# [9] = Mean residence time in rhesus monkey at 33.3 mg/kg, po; type: ADME, organism-based, Macaca mulatta; set-up: dose 33.3 mg/kg, route oral; conditions: in vivo; in short: as §1
# [10] = Tmax in rhesus monkey at 33.3 mg/kg, po; type: ADME, organism-based, Macaca mulatta; set-up: dose 33.3 mg/kg, route oral; conditions: in vivo
# In short: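 Oral gastric-intubation dose of 33.3 mg/kg in water given to rhesus monkeys under ketamine/Telazol anesthesia. Serial femoral-vein serum was sampled from 0.25 to 24 h and assayed by reverse-phase HPLC-UV at 266 nm. Time of peak was taken from a two-compartment model fitted with an absorption lag.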
# [11] = Cmax in rhesus monkey at 33.3 mg/kg, po; type: ADME, organism-based, Macaca mulatta; set-up: dose 33.3 mg/kg, route oral; conditions: in vivo; in short: as §1
# [12] = Oral bioavailability in rhesus monkey at 33.3 mg/kg; type: ADME, organism-based, Macaca mulatta; conditions: in vivo; in short: as §1
# [13] = Biodistribution in rhesus monkey urine assessed as dose recovered unchanged at 33.3 mg/kg, po after 8 hrs; type: ADME, organism-based, Macaca mulatta; set-up: dose 33.3 mg/kg, route oral; conditions: read-out: Drug uptake
# In short: (§2)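 Monkeys were catheterized and dosed with 33.3 mg/kg by i.v. or oral route under anesthesia. Urine was collected in intervals over 0–8 h. Untreated urine was incubated 12 h at 37°C in acetate/phosphate buffer pH 5.8 and spiked with AZT internal standard. Unchanged drug was quantified by HPLC-UV at 266 nm against urine standard curves of 0.1–100 µg/ml.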
# [14] = Biodistribution in rhesus monkey urine assessed as dose recovered unchanged at 33.3 mg/kg, iv after 8 hrs; type: ADME, organism-based, Macaca mulatta; set-up: dose 33.3 mg/kg, route intravenous; conditions: read-out: Drug uptake; in short: as §2
# Rhesus monkey [15] = experiment: Drug elimination in rhesus monkey assessed as beta-dioxolane-thymine-glucuronide elimination at 33.3 mg/kg, po; type: ADME, organism-based, Macaca mulatta; set-up: dose 33.3 mg/kg, route oral; conditions: in vivo
# In short: (§3)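 Glucuronide was estimated indirectly in 0–8 h urine after a 33.3 mg/kg i.v. or oral dose. Urine was treated with β-glucuronidase (500 U/ml, freshly prepared) in acetate/phosphate buffer pH 5.8 for 12 h at 37°C. Untreated urine served as the parallel sample. Glucuronide was taken as the difference in parent drug between the two samples by HPLC-UV. Its presence was screened by ESI MS/MS.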
# Rhesus monkey [16] = experiment: Drug elimination in rhesus monkey assessed as beta-dioxolane-thymine-glucuronide elimination at 33.3 mg/kg, iv; type: ADME, organism-based, Macaca mulatta; set-up: dose 33.3 mg/kg, route intravenous; conditions: in vivo; in short: as §3
# [17] = Drug level in rhesus monkey cerebrospinal fluid at 33.3 mg/kg, iv after 1 hr; type: ADME, organism-based, Macaca mulatta; set-up: dose 33.3 mg/kg, route intravenous; conditions: read-out: Drug uptake
# In short: (§4)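 Cerebrospinal fluid was drawn by cisternal or lumbar tap 1 and 2 h after a 33.3 mg/kg i.v. or oral dose in anesthetized rhesus monkeys. Samples were kept frozen at –70°C. AZT internal standard was added, and the sample was injected directly for HPLC-UV at 266 nm against water-based standards of 0.1–25 µg/ml.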
# [18] = Drug level in rhesus monkey cerebrospinal fluid at 33.3 mg/kg, iv after 2 hrs; type: ADME, organism-based, Macaca mulatta; set-up: dose 33.3 mg/kg, route intravenous; conditions: read-out: Drug uptake; in short: as §4
# [19] = Drug level in rhesus monkey cerebrospinal fluid at 33.3 mg/kg, po after 1 hr; type: ADME, organism-based, Macaca mulatta; set-up: dose 33.3 mg/kg, route oral; conditions: read-out: Drug uptake; in short: as §4
# [20] = Drug level in rhesus monkey cerebrospinal fluid at 33.3 mg/kg, po after 2 hrs; type: ADME, organism-based, Macaca mulatta; set-up: dose 33.3 mg/kg, route oral; conditions: read-out: Drug uptake; in short: as §4
# [21] = Ratio of drug level in cerebrospinal fluid to plasma of rhesus monkey at 33.3 mg/kg, iv after 1 hr; type: ADME, organism-based, Macaca mulatta, CSF/Plasma; set-up: dose 33.3 mg/kg, route intravenous
# In short: (§5)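 CSF was taken by cisternal or lumbar tap at 1 and 2 h after a 33.3 mg/kg i.v. or oral dose, along with femoral-vein serum. Both were quantified by HPLC-UV at 266 nm with AZT internal standard. The ratio was CSF concentration divided by serum concentration at the same time.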
# [22] = Ratio of drug level in cerebrospinal fluid to plasma of rhesus monkey at 33.3 mg/kg, iv after 2 hrs; type: ADME, organism-based, Macaca mulatta, CSF/Plasma; set-up: dose 33.3 mg/kg, route intravenous; in short: as §5
# [23] = Ratio of drug level in cerebrospinal fluid to plasma of rhesus monkey at 33.3 mg/kg, po after 1 hr; type: ADME, organism-based, Macaca mulatta, CSF/Plasma; set-up: dose 33.3 mg/kg, route oral; in short: as §5
# [24] = Ratio of drug level in cerebrospinal fluid to plasma of rhesus monkey at 33.3 mg/kg, po after 2 hrs; type: ADME, organism-based, Macaca mulatta, CSF/Plasma; set-up: dose 33.3 mg/kg, route oral; in short: as §5
# Rhesus monkey [25] = experiment: Tlag in rhesus monkey at 33.3 mg/kg, po; conditions: in vivo
# [26] = Cmax in rhesus monkey; type: ADME, organism-based, Macaca mulatta; conditions: in vivo
# [27] = Oral bioavailability in rhesus monkey; type: ADME, organism-based, Macaca mulatta; conditions: in vivo
# Rhesus monkey [28] = experiment: AUC in rhesus monkey; type: ADME, organism-based, Macaca mulatta, Plasma; conditions: in vivo
# [29] = Terminal phase half life in rhesus monkey; type: ADME, organism-based, Macaca mulatta; conditions: in vivo
# [30] = Central volume of distribution in rhesus monkey; type: ADME, organism-based, Macaca mulatta; conditions: in vivo, read-out: Vc
# [31] = Volume of distribution at steady state in rhesus monkey; type: ADME, organism-based, Macaca mulatta; conditions: in vivo, read-out: Vdss
# [32] = Oral bioavailability in rhesus monkey at 60 mg/kg; type: ADME, organism-based, Macaca mulatta; conditions: in vivo
# [33] = Oral bioavailability in cynomolgus monkey; type: ADME, organism-based, Macaca fascicularis; conditions: in vivo
# [34] = Oral bioavailability in mouse; type: ADME, organism-based; conditions: in vivo
# [35] = Oral bioavailability in human; type: ADME, organism-based; conditions: in vivo
# [36] = Drug elimination in monkey urine after 30 days; type: ADME, organism-based, Macaca mulatta; conditions: rhesus monkey, Activity
compound,measurement,setting,value
Cc1cn([C@H]2CO[C@@H](CO)O2)c(=O)[nH]c1=O,clearance,[1],6 mL/min/kg
same,Vd,[2],0.52 L/kg
same,half-life,[3],2.16 h
same,Vd,[4],1.02 L/kg
same,AUC,[5],416 µM·h
same,MRT,[6],2.88 h
same,CL renal,[7],3 mL/min/kg
same,AUC,[8],387 µM·h
same,MRT,[9],3.26 h
same,Tmax,[10],0.5 h
same,Cmax,[11],105 µM
same,bioavailability,[12],95%
same,dose excreted at 8 h,[13],48%
same,dose excreted at 8 h,[14],40%
same,Drug uptake,Rhesus monkey [15],8%
same,Drug uptake,Rhesus monkey [16],4%
same,concentration at 1 h,[17],7.8 µM
same,concentration at 2 h,[18],12.3 µM
same,concentration at 1 h,[19],3.2 µM
same,concentration at 2 h,[20],4.2 µM
same,Kp at 1 h,[21],0.09
same,Kp at 2 h,[22],0.18
same,Kp at 1 h,[23],0.05
same,Kp at 2 h,[24],0.06
same,Tlag,Rhesus monkey [25],0.51 h
Nc1nc2c(ncn2[C@H]2CO[C@@H](CO)O2)c(=O)[nH]1,Cmax,[26],50 µM
Nc1nc(=O)n([C@H]2CO[C@@H](CO)O2)cc1F,bioavailability,[27],38%
same,Cmax,[26],34.4 µM
same,AUC,Rhesus monkey [28],197 µM·h
same,half-life,[29],2.48 h
same,Vd,[30],0.53 L/kg
same,Vd,[31],0.53 L/kg
Nc1nc(N)c2ncn([C@H]3CO[C@@H](CO)O3)c2n1 [AMDOXOVIR],bioavailability,[27],30%
Cc1cn([C@H]2C=C[C@@H](CO)O2)c(=O)[nH]c1=O [STAVUDINE],bioavailability,[32],25%
same,bioavailability,[33],83%
same,bioavailability,[34],100%
same,bioavailability,[35],100%
same,half-life,[29],0.8 h
same,dose excreted at 720 h,[36],< 50%
Cc1cn([C@H]2C[C@H](N=[N+]=[N-])[C@@H](CO)O2)c(=O)[nH]c1=O [ZIDOVUDINE],bioavailability,[32],90%
same,half-life,[29],0.8 h
